pEC50: −log10 of the molar value. Numbered stars: 1 amine (or outer) side, 2 acyl side, 3 side chain; on linkers, the order of the positions; unused ones are H or OH. Bridge positions count the residues as written; N and C are the ends. Square brackets hold non-standard residues; d marks the D form. Peptide text beside a SMILES is read from it. * marks the point of attachment. Phe(4-Cl) = N[C@@H](Cc1ccc(Cl)cc1)C(=O)O; Phe(4-Et) = CCc1ccc(C[C@H](N)C(=O)O)cc1; Phe(4-Me) = Cc1ccc(C[C@H](N)C(=O)O)cc1; 2Thi = N[C@@H](Cc1cccs1)C(=O)O; X4 = N=C(N)NCCC[C@@H](CO)N*; X2 = N=C(N)NCCC[C@H](CO)N*; hCys = N[C@@H](CCS)C(=O)O; X1 = O=C(CCC[*:2])[*:1]; X3 = O=C(CC[*:2])[*:1]
Legend:
Vasopressin V2 receptor = Vasopressin V2 receptor (Homo sapiens, UniProt P30518); experiment: Agonist activity at recombinant human V2 receptor expressed in HEK293 cells measured after 5 hrs by cAMP response element driven luciferase reporter gene assay; format: functional, cell-based
Oxytocin receptor = biological target: T1, Oxytocin receptor (Homo sapiens, UniProt P30559); experiment: Agonist activity at human OTR stably expressed in CHOK1 cells by NFAT-luciferase reporter gene assay; format: cell-based
T1 sequence (P30559 whole entry): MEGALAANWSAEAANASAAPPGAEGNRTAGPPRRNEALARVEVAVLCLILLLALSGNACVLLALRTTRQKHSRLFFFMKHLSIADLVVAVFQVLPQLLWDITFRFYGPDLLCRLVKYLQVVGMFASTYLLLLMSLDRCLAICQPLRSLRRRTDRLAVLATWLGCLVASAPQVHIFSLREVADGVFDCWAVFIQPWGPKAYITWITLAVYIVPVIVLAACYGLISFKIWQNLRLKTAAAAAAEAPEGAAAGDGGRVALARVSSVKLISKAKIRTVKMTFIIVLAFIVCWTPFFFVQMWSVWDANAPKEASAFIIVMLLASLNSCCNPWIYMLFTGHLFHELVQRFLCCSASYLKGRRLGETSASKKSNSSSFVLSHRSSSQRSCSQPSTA

Vasopressin V1a receptor = Vasopressin V1a receptor (Homo sapiens, UniProt P37288); experiment: Agonist activity at recombinant human V1a receptor expressed in HEK293 cells up to 1000 nM measured after 5 hrs by luciferase reporter gene assay; format: cell-based; conditions: hek293, 5 h
[1] = Clearance in Sprague-Dawley rat at 0.1 mg/kg, iv administered as cassette dose by LC-MS/MS analysis; format: ADME, organism-based; conditions: in vivo
[2] = Protein binding in rat plasma at 200 to 1000 ng/ml measured after 15 mins by UC-LC/MS/MS analysis; format: ADME, cell-free; conditions: read-out: PPB (converted)
Summary of the method: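 Peptide spiked into rat plasma to final 200-1000 ng/mL, incubated 15 min at 37 °C, ultracentrifuged at 773,000 xg for 30 min at 37 °C; middle-layer sample quantified by LC/MS/MS; binding (%) = (Ci − Cm)/Ci × 100; quadruplicate.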

[3] = biological target: T2, Oxytocin receptor (Homo sapiens) (UniProt P30559); experiment: Agonist activity at human OTR stably expressed in CHOK1 cells by NFAT-luciferase reporter gene assay relative to control; format: cell-based
T2 sequence (whole entry): T1 sequence (P30559 whole entry)

[4] = Non-renal clearance in nephrectomized Sprague-Dawley rat at 0.1 mg/kg, iv administered as cassette dose by LC-MS/MS analysis; format: ADME, organism-based; conditions: in vivo

Sequence of Vasopressin V1a receptor (P37288 whole entry): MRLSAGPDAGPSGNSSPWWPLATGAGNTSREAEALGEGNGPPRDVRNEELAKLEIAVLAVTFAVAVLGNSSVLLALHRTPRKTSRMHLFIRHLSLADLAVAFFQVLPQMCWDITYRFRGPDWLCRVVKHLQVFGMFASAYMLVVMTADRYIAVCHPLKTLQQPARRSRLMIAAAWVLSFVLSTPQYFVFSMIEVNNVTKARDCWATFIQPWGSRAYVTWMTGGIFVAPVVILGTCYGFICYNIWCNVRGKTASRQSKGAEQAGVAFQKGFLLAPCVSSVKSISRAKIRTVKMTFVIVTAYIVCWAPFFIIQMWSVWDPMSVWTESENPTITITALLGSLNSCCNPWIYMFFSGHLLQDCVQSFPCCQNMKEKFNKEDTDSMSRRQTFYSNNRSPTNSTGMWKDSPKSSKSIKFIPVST
Sequence of Vasopressin V2 receptor (P30518 whole entry): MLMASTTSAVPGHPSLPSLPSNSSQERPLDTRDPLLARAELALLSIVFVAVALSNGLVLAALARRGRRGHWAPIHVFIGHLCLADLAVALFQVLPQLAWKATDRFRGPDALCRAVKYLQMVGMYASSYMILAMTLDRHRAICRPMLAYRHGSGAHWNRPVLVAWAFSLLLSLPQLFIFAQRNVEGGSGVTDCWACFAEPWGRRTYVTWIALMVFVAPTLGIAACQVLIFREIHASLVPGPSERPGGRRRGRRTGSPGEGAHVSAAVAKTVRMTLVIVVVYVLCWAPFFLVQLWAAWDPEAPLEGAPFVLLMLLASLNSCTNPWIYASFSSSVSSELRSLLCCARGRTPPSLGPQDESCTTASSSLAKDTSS

| pEC50 (Vasopressin V2 receptor) | pEC50 (Oxytocin receptor) | Activity (Vasopressin V1a receptor) | clearance [1] | fraction unbound at […] [2] | Efficacy [3] | CL [4] | SMILES |
| --- | --- | --- | --- | --- | --- | --- | --- |
| 10.10 | 6.80 | Not Active | 6.9 mL/min/kg | 0.74 | – | – | CC(C)[C@@H]1NC(=O)[C@H](Cc2cccs2)NC(=O)[C@H](Cc2ccc(O)cc2)NC(=O)CCSCC[C@@H](C(=O)N2CCC[C@H]2C(=O)N[C@@H](CO)CCCNC(=N)N)NC(=O)[C@H](CC(N)=O)NC1=O (Y[2Thi]VN[hCys]P-X2; linker N-5 via X3) |
| 10.00 | 6.64 | Not Active | 8.1 mL/min/kg | 0.85 | – | – | CC(C)[C@@H]1NC(=O)[C@H](Cc2cccs2)NC(=O)[C@H](Cc2ccc(O)cc2)NC(=O)CCCSC[C@@H](C(=O)N2CCC[C@H]2C(=O)N[C@H](CO)CCCNC(=N)N)NC(=O)[C@H](CC(N)=O)NC1=O (Y[2Thi]VNCP-X4; linker N-5 via X1) |
| – | 6.85 | Not Active | 38 mL/min/kg | 0.09 | 32% | 100% | CC(C)[C@@H]1NC(=O)[C@H](Cc2cccs2)NC(=O)[C@H](Cc2ccc(Cl)cc2)NC(=O)CCCSC[C@@H](C(=O)N2CSC[C@H]2C(=O)N[C@H](CCCNC(=N)N)C(=O)NCc2ccccc2)NC(=O)[C@H](CC(N)=O)NC1=O |
| – | < 5.00 | Not Active | 2.8 mL/min/kg | 0.11 | – | 66% | CC(C)[C@@H]1NC(=O)[C@H](Cc2cccs2)NC(=O)[C@H](Cc2ccc(Cl)cc2)NC(=O)CCSCC[C@@H](C(=O)N2CCC[C@H]2C(=O)N[C@@H](CO)CCCNC(=N)N)NC(=O)[C@H](CC(N)=O)NC1=O ([Phe(4-Cl)][2Thi]VN[hCys]P-X2; linker N-5 via X3) |
| – | < 5.00 | Not Active | 8.1 mL/min/kg | 0.19 | – | – | CC(C)[C@@H]1NC(=O)[C@H](Cc2cccs2)NC(=O)[C@H](Cc2ccc(Cl)cc2)NC(=O)CCCSC[C@@H](C(=O)N2CCC[C@H]2C(=O)N[C@H](CO)CCCNC(=N)N)NC(=O)[C@H](CC(N)=O)NC1=O ([Phe(4-Cl)][2Thi]VNCP-X4; linker N-5 via X1) |
| – | < 5.00 | Not Active | 5.3 mL/min/kg | 0.32 | – | 30% | Cc1ccc(C[C@@H]2NC(=O)CCCSC[C@@H](C(=O)N3CCC[C@H]3C(=O)N[C@@H](CO)CCCNC(=N)N)NC(=O)[C@H](CC(N)=O)NC(=O)[C@H](C(C)C)NC(=O)[C@H](Cc3cccs3)NC2=O)cc1 ([Phe(4-Me)][2Thi]VNCP-X2; linker N-5 via X1) |
| – | < 5.00 | Not Active | 4 mL/min/kg | 0.2 | – | – | CC(C)[C@@H]1NC(=O)[C@H](Cc2cccs2)NC(=O)[C@H](Cc2ccc(Cl)cc2)NC(=O)CCCSC[C@@H](C(=O)N2CCC[C@H]2C(=O)N[C@@H](CO)CCCNC(=N)N)NC(=O)[C@H](CC(N)=O)NC1=O ([Phe(4-Cl)][2Thi]VNCP-X2; linker N-5 via X1) |
| 9.46 | < 5.00 | Not Active | 9.4 mL/min/kg | 0.16 | – | 80% | CCc1ccc(C[C@@H]2NC(=O)CCCSC[C@@H](C(=O)N3CCC[C@H]3C(=O)N[C@@H](CO)CCCNC(=N)N)NC(=O)[C@H](CC(N)=O)NC(=O)[C@H](C(C)C)NC(=O)[C@H](Cc3cccs3)NC2=O)cc1 ([Phe(4-Et)][2Thi]VNCP-X2; linker N-5 via X1) |
